pEC50, pIC50: −log10 of the molar value. Activity calls are given as the source filed them. The calls are words filed in the database; no cut-off is given here.
Columns and labels:
[1] = Inhibition of Transmissible gastroenteritis virus TFI recombinant GST-tagged 3C-like protease expressed in Escherichia coli BL21 (DE3)
In short: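 The TGEV strain TFI 3CLpro was expressed in E. coli BL21(DE3) as a GST fusion, purified on glutathione resin, and had the tag cleaved with PreScission protease. IC50 came from at least eight concentrations.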

[2] = system: Transmissible gastroenteritis virus; test: Antiviral activity against Transmissible gastroenteritis virus TFI infected in swine testicle cells assessed as protection against virus-induced cytopathic effect at 100 uM after 24 hrs post infection; type: functional, organism-based
[3] = system: Transmissible gastroenteritis virus; test: Antiviral activity against Transmissible gastroenteritis virus TFI infected in swine testicle cells assessed as reduction of 3CL protease mRNA level at 5 uM after 6 hrs post infection by RT-PCR; type: functional; parameters: scale not given: the % may be the effect or the level left
In short: (§1)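 Viral RNA was extracted from lysates of TGEV-infected ST cells for SYBR green real-time RT-PCR, with primers for TGEV N protein or 3CLpro. Cycling was 50°C 2 min and 95°C 10 min, then 40 cycles of 95°C 15 s and 60°C 1 min. Levels were normalized to β-actin by the comparative CT method, with CT measured at least in triplicate.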

[4] = system: Transmissible gastroenteritis virus; test: Antiviral activity against Transmissible gastroenteritis virus TFI infected in swine testicle cells assessed as protection against virus-induced cytopathic effect at 100 uM after 18 hrs post infection; type: functional, organism-based
In short: (§2)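 ST cell monolayers were inoculated with TGEV at MOI 5 and kept at 37°C under 5% CO2. Treatments were 5 µM compound, caspase inhibitor ZVAD-fmk at 100 µM as positive control, or 1% DMSO vehicle. At 18–24 hpi CPE was scored by microscopy as cell rounding, enlargement, syncytia and detachment. Two independent experiments were run.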

[5] = system: Transmissible gastroenteritis virus; test: Antiviral activity against Transmissible gastroenteritis virus TFI infected in swine testicle cells assessed as inhibition of S and N protein expression treated 2 hrs before infection measured after 6 hrs post infection by indirect immunofluorescent assay; type: functional, organism-based; details: Alphacoronavirus 1, TFI
In short: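 ST cells, with or without a 2-h compound pretreatment, infected with TGEV at MOI 10. At 6 h they were fixed in 80% acetone and stained with mAbs to S and N protein, then FITC anti-mouse Ig for 60 min at room temperature. Fluorescence was read at ex 485/em 535 nm. Eight concentrations were tested, and EC50 was taken from dose-response curves.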

[6] = system: Transmissible gastroenteritis virus; test: Antiviral activity against Transmissible gastroenteritis virus TFI infected in swine testicle cells assessed as reduction of 3CL protease mRNA level at 1 uM after 6 hrs post infection by RT-PCR; type: functional; parameters: scale not given: the % may be the effect or the level left; in short: as §1
[7] = system: Transmissible gastroenteritis virus; test: Antiviral activity against Transmissible gastroenteritis virus TFI infected in swine testicle cells assessed as protection against virus-induced caspase 3 activation at 5 uM after 14 hrs post infection; type: functional, organism-based
In short: (§3)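 TGEV-infected ST cells were treated with compound at 5 µM, and caspase activation was examined at 14 and 18 hpi. Lysates with equal total protein were run on SDS-PAGE and transferred to nitrocellulose. Blots were probed with anti-caspase-3 (β-actin antibody also used) and detected by enhanced chemiluminescence.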

[8] = system: Transmissible gastroenteritis virus; test: Antiviral activity against Transmissible gastroenteritis virus TFI infected in swine testicle cells assessed as reduction of 3CL protease mRNA level at 10 uM after 6 hrs post infection by RT-PCR; type: functional; parameters: scale not given: the % may be the effect or the level left; in short: as §1
[9] = Cytotoxicity against swine testicle cells after 18 hrs; type: cell-based, Sus scrofa; details: pig
In short: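 ST cells in MEM with 10% fetal bovine serum were exposed to eight concentrations of compound for 18 h. GI50 was derived from the dose-response curves.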

[10] = system: Transmissible gastroenteritis virus; test: Antiviral activity against Transmissible gastroenteritis virus TFI infected in swine testicle cells assessed as protection against virus-induced caspase 3 activation at 5 uM after 18 hrs post infection; type: functional, organism-based; in short: as §3
[11] = system: Transmissible gastroenteritis virus; test: Antiviral activity against Transmissible gastroenteritis virus TFI infected in swine testicle cells assessed as reduction of 3CL protease mRNA level after 6 hrs post infection by RT-PCR; type: functional, organism-based; in short: as §1
[12] = system: Transmissible gastroenteritis virus; test: Antiviral activity against Transmissible gastroenteritis virus TFI infected in swine testicle cells assessed as reduction of N protein expression after 6 hrs post infection by Western blot analysis; type: functional, organism-based
In short: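 TGEV-infected ST cells were treated with compound at 0.3 to 10 µM. Lysates with equal total protein were separated by SDS-PAGE, transferred to nitrocellulose, probed with anti-TGEV N protein antibody, and detected by enhanced chemiluminescence. Three independent experiments were run.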

[13] = biological target: Replicase polyprotein 1ab (Severe acute respiratory syndrome-related coronavirus, UniProt P0C6X7); test: Inhibition of SARS Coronavirus 3C-like protease expressed in Escherichia coli
[14] = system: Transmissible gastroenteritis virus; test: Antiviral activity against Transmissible gastroenteritis virus TFI infected in swine testicle cells assessed as protection against virus-induced cytopathic effect at 5 uM after 24 hrs post infection; type: functional, organism-based; in short: as §2
[15] = system: Transmissible gastroenteritis virus; test: Antiviral activity against Transmissible gastroenteritis virus TFI infected in swine testicle cells assessed as reduction of N protein mRNA level at 1 uM after 6 hrs post infection by RT-PCR; type: functional; parameters: scale not given: the % may be the effect or the level left; in short: as §1
[16] = system: Transmissible gastroenteritis virus; test: Antiviral activity against Transmissible gastroenteritis virus TFI infected in swine testicle cells assessed as reduction of N protein mRNA level at 10 uM after 6 hrs post infection after 6 hrs post infection by RT-PCR; type: functional; parameters: scale not given: the % may be the effect or the level left; in short: as §1
[17] = system: Transmissible gastroenteritis virus; test: Antiviral activity against Transmissible gastroenteritis virus TFI infected in swine testicle cells assessed as reduction of N protein mRNA level after 6 hrs post infection by RT-PCR; type: functional, organism-based; in short: as §1
[18] = system: Transmissible gastroenteritis virus; test: Antiviral activity against Transmissible gastroenteritis virus TFI infected in swine testicle cells assessed as protection against virus-induced cytopathic effect at 5 uM after 18 hrs post infection; type: functional, organism-based; in short: as §2
[19] = system: Transmissible gastroenteritis virus; test: Antiviral activity against Transmissible gastroenteritis virus TFI infected in swine testicle cells assessed as reduction of N protein mRNA level at 5 uM after 6 hrs post infection by RT-PCR; type: functional; parameters: scale not given: the % may be the effect or the level left; in short: as §1

Compound	pIC50 [1]	Activity [2]	Activity [3]	Activity [4]	pEC50 [5]	Activity [6]	Activity [7]	Activity [8]	GI50 at 18 h [9]	Activity [10]	Activity [11]	Activity [12]	pIC50 [13]	Activity [14]	Activity [15]	Activity [16]	Activity [17]	Activity [18]	Activity [19]
CCC(=C\c1sc2c3ccccc3ccc2[n+]1CC)/C=C1/Sc2cc(C)c(C)cc2N1CC	5.10	Active	0.5%	Active	5.68	1.4%	Active	0.3%	21.3 µM	Active	Dose-dependent effect	Dose-dependent effect	5.27	Active	2.6%	1.1%	Dose-dependent effect	Active	1.3%
CCN1/C(=C\C=C\c2sc3ccc(-c4nc5ccccc5s4)cc3[n+]2CC)Sc2ccc(-c3nc4ccccc4s3)cc21	5.68				< 4.52		inactive		> 50 µM	inactive			5.60						
CCC(=C\c1sc2cc(C)c(C)cc2[n+]1CC)/C=C1/Sc2cc(/C=C/c3ccccc3)ccc2N1CC		Active		Active	5.74		Active			Active				Active				Active	
C(/C1=C2Sc3ccccc3N2CC1)=C1\CC[n+]2c1sc1ccccc12	5.66				< 4.52		inactive		> 50 µM	inactive			4.98						
CCN1/C(=C\C=C\C2=CC(=C/c3sc4ccccc4[n+]3CC)/CC(C)C2)Sc2ccccc21 (configuration not stated)	4.92	Active	2.3%	Active	5.21	20.8%	Active	1.4%	> 50 µM	Active	Dose-dependent effect	Dose-dependent effect	5.70	Active	13.7%	1.4%	Dose-dependent effect	Active	2.1%
CCN1C(c2ccccc2)=C(c2ccccc2)S/C1=C/C=C/c1sc2c3ccccc3ccc2[n+]1CC.[Cl-]	5.31	Active	1.2%	Active	5.35	39.9%	Active	0.2%	18.1 µM	Active		Dose-dependent effect	5.42	Active	59.6%	0.4%		Active	3%
CCN1/C(=C\C(=C/c2sc3ccccc3[n+]2CCCS(=O)(=O)[O-])OC)Sc2ccc(OC)cc21	5.48	Active		Active	5.52		Active		13.1 µM	Active			5.14	Active				Active	
CCN1/C(=C\C=c2/s/c(=C\c3sc4ccccc4[n+]3CC)n(CC)c2=O)Sc2ccccc21	5.66				4.76		inactive		> 50 µM	inactive			5.00						
CCC(/C=C1\Sc2cc(/C=C/c3ccccc3)ccc2N1CC)=C\c1sc2cc(C)c(C)cc2[n+]1CC									> 50 µM				5.18						

From ChEMBL document CHEMBL1137639, “Novel small-molecule inhibitors of transmissible gastroenteritis virus” (Antimicrob Agents Chemother, 2007)
